Source: ChEMBL document CHEMBL1126595, “Studies directed toward the design of orally active renin inhibitors. 2. Development of the efficacious, bioavailable renin inhibitor (2S)-2-benzyl-3- [[(1-methylpiperazin-4-yl)sulfonyl]propionyl]-3-thiazol-4-yl-L-alanine amide of (2S,3R,4S)-2-amino-1-cyclohexyl-3,4-dihydroxy-6-methylheptane …” (J Med Chem, 1993)
Converted amounts (≈) assume the structure as drawn.

Legend:
[1] = Integrated area under the plasma drug level-time curve was determined in systemic circulation after intraduodenal dose of 10 mg/kg in ferret; type: ADME, organism-based, Mustela putorius furo; design: dose 10 mg/kg, route intraduodenal
Outline: (§1)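 Intraduodenal 10 mg/kg to anesthetized rats or ferrets. Compound dissolved in ethanol with 110 mol % HCl, then diluted in aqueous hydroxypropyl methylcellulose to 25% ethanol (10 mg/mL). Plasma sampled id rat 15, 30, 60, 120 min; id ferret 5, 15, 30, 60, 120, 180 min. Drug measured by renin inhibition assay or HPLC. AUC in ng h/mL. Bioavailability is relative to iv 1.0 mg/kg (rat) or 0.3 mg/kg (ferret).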

[2] = Integrated area under the plasma drug level-time curve was determined in systemic circulation after intraduodenal dose of 10 mg/kg in rat; type: ADME, organism-based; design: dose 10 mg/kg, route intraduodenal; outline: as §1
[3] = Peak concentration was determined in systemic circulation after intraduodenal dose of 10 mg/kg in ferret; type: ADME, organism-based, Mustela putorius furo; design: dose 10 mg/kg, route intraduodenal; settings: in vivo, read-out: Activity; outline: as §1
[4] = Peak concentration was determined in systemic circulation after intraduodenal dose of 10 mg/kg in rat; type: ADME, organism-based; design: dose 10 mg/kg, route intraduodenal; settings: in vivo, read-out: Activity; outline: as §1
[5] = Bioavailability in ferret (dose 10 mg/kg i.d.); type: ADME, organism-based, Mustela putorius furo; settings: in vivo; outline: as §1
[6] = Bioavailability in rat (dose 10 mg/kg i.d.); type: ADME, organism-based; settings: in vivo; outline: as §1
[7] = Bioavailability in the portal circulation after 10 minutes was determined after intraduodenal dose of 10 mg/kg in rat by HPLC method; type: ADME, organism-based; settings: plasma (portal circulation), read-out: Plasma level
Outline: (§2)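 Screening model in anesthetized rats given 10 mg/kg intraduodenally. Formulation was ethanol stock with 110 mol % HCl, diluted with aqueous hydroxypropyl methylcellulose to 25% ethanol. Systemic and portal blood drawn at 10 and 30 min in the same animals. Drug level (ng/mL) measured by HPLC or renin inhibition assay. Mean ± SEM, n = 3 unless noted.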

[8] = Bioavailability in the portal circulation after 30 minutes was determined after intraduodenal dose of 10 mg/kg in rat by HPLC method; type: ADME, organism-based; settings: plasma (portal circulation), read-out: Plasma level; outline: as §2
[9] = Bioavailability in the systemic circulation after 10 minutes was determined after intraduodenal dose of 10 mg/kg in rat by HPLC method; type: ADME, organism-based; settings: plasma (systemic circulation), read-out: Plasma level; outline: as §2
[10] = Bioavailability in the systemic circulation after 30 minutes was determined after intraduodenal dose of 10 mg/kg in rat by HPLC method; type: ADME, organism-based; settings: plasma (systemic circulation), read-out: Plasma level; outline: as §2
[11] = Partition coefficient in the octanol/water phase at pH 7.4; type: physicochemical
Outline: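 log P measured by octanol/water partition at pH 7.4.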

Renin = target: T1, Renin (Homo sapiens, UniProt P00797); assay: Inhibitory concentration against human plasma renin at pH 7.4; type: cell-free
T1 sequence (P00797 whole entry): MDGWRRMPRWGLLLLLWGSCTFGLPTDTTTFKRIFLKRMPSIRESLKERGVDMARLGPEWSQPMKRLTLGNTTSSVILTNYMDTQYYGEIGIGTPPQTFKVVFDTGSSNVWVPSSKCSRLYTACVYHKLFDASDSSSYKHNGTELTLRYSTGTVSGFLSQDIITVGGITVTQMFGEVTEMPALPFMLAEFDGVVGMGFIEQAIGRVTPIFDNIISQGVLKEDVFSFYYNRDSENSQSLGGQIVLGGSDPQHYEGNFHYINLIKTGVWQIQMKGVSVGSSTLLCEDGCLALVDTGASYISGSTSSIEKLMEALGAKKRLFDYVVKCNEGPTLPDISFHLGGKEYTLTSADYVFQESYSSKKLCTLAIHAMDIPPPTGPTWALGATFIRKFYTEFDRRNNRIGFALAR

[12] = Solubility at pH 7.4; type: physicochemical; settings: buffer
[13] = Bioavailability in the portal circulation after 30 minutes was determined after intraduodenal dose of 10 mg/kg in rat by renin inhibition assay; type: ADME, organism-based; settings: plasma (portal circulation), read-out: Plasma level; outline: as §2
[14] = Bioavailability in the portal circulation after 10 minutes was determined after intraduodenal dose of 10 mg/kg in rat by renin inhibition assay; type: ADME, organism-based; settings: plasma (portal circulation), read-out: Plasma level; outline: as §2
[15] = Bioavailability in the systemic circulation after 10 minutes was determined after intraduodenal dose of 10 mg/kg in rat by renin inhibition assay; type: ADME, organism-based; settings: plasma (systemic circulation), read-out: Plasma level; outline: as §2
[16] = Bioavailability in the systemic circulation after 30 minutes was determined after intraduodenal dose of 10 mg/kg in rat by renin inhibition assay; type: ADME, organism-based; settings: plasma (systemic circulation), read-out: Plasma level; outline: as §2

| SMILES | AUC [1] [ng·h/mL] | AUC [2] [ng·h/mL] | Cmax [3] [ng/mL] | Cmax [4] [ng/mL] | bioavailability [5] [%] | bioavailability [6] [%] | concentration at 10 min [7] [ng/mL] | concentration at 0.5 h [8] [ng/mL] | concentration at 10 min [9] [ng/mL] | concentration at 0.5 h [10] [ng/mL] | logD [11] | IC50 (Renin) [nM] | solubility [12] [µg/mL] | concentration at 0.5 h [13] [ng/mL] | concentration at 10 min [14] [ng/mL] | concentration at 10 min [15] [ng/mL] | concentration at 0.5 h [16] [ng/mL] |
| --- | --- | --- | --- | --- | --- | --- | --- | --- | --- | --- | --- | --- | --- | --- | --- | --- | --- |
| CC(C)C[C@H](O)[C@H](O)[C@H](CC1CCCCC1)NC(=O)[C@H](Cc1cscn1)NC(=O)[C@H](Cc1ccccc1)CS(=O)(=O)C1CN(C)C1 | 2000 | 1300 | 790 | 850 | 80 | 80 | 1800 | 1900 | 510 | 550 | 3.89 | 3.9 |  |  |  |  |  |
| CC(C)C[C@H](O)[C@H](O)[C@H](CC1CCCCC1)NC(=O)[C@H](Cc1cscn1)NC(=O)[C@@H](CC(=O)N(C)CCn1ccnc1)Cc1ccccc1 |  |  |  |  |  |  | 400 | 810 | 57 | 190 | 4.01 | 1.3 | 120 (≈ 173 µM) |  |  |  |  |
| COCCOCOCCN(C)C(=O)C[C@@H](Cc1ccccc1)C(=O)N[C@@H](Cc1cscn1)C(=O)N[C@@H](CC1CCCCC1)[C@@H](O)[C@@H](O)CC(C)C |  |  |  |  |  |  |  |  |  |  | > 4.6 | 1.6 | 180 (≈ 246 µM) | 3100 | 3100 | 300 | 570 |
| CC(C)C[C@H](O)[C@H](O)[C@H](CC1CCCCC1)NC(=O)[C@H](Cc1cscn1)NC(=O)[C@@H](CC(=O)NCCc1ccccn1)Cc1ccccc1 |  |  |  |  |  |  |  |  |  |  |  | 37 |  |  |  |  |  |
| CC(C)C[C@H](O)[C@H](O)[C@H](CC1CCCCC1)NC(=O)[C@H](Cc1cscn1)NC(=O)[C@H](Cc1ccccc1)CS(=O)(=O)C(C)(C)C |  |  |  |  |  |  |  |  |  |  | > 4.2 |  |  | 500 | 830 | 22 | 29 |

Other lines, results leading:

| AUC [1] [ng·h/mL] | AUC [2] [ng·h/mL] | Cmax [3] [ng/mL] | Cmax [4] [ng/mL] | bioavailability [5] [%] | bioavailability [6] [%] | concentration at 10 min [7] [ng/mL] | concentration at 0.5 h [8] [ng/mL] | concentration at 10 min [9] [ng/mL] | concentration at 0.5 h [10] [ng/mL] | logD [11] | IC50 (Renin) [nM] | solubility [12] [µg/mL] | concentration at 0.5 h [13] [ng/mL] | concentration at 10 min [14] [ng/mL] | concentration at 10 min [15] [ng/mL] | concentration at 0.5 h [16] [ng/mL] | SMILES |
| --- | --- | --- | --- | --- | --- | --- | --- | --- | --- | --- | --- | --- | --- | --- | --- | --- | --- |
|  |  |  |  |  |  |  |  |  |  | 3.11 | 9.4 |  | 780 | 1600 | 600 | 450 | CC(C)C[C@H](O)[C@H](O)[C@H](CC1CCCCC1)NC(=O)[C@H](Cc1cscn1)NC(=O)[C@@H](CC(=O)N(C)CCN(C)C)Cc1ccccc1 |
| 1200 |  | 860 |  | 85 |  |  |  |  |  | 4.15 | 4.1 |  |  |  |  | 570 | CC(C)C[C@H](O)[C@H](O)[C@H](CC1CCCCC1)NC(=O)[C@H](Cc1cscn1)NC(=O)[C@@H](CC(=O)N(C)CCN1CCOCC1)Cc1ccccc1 |
|  |  |  |  |  |  | 1900 | 370 | 68 | 50 |  | 0.8 | 180 (≈ 251 µM) |  |  |  |  | COCCOCOCCN(C)C(=O)C[C@@H](Cc1ccccc1)C(=O)N[C@@H](Cc1c[nH]cn1)C(=O)N[C@@H](CC1CCCCC1)[C@@H](O)[C@@H](O)CC(C)C |
